# Measured values as given in publication PMC4314522 (Molecular Metabolism, 2014).
# Like-named read-outs stand apart in the source and are kept apart here.
# Assays:
# human GPR40 [1] = target: T1, human GPR40 (Homo sapiens, UniProt O14842); assay: IP turnover assay in transiently transfected COS-7 cells; assay type: cell-based; conditions: for Emax: COS-7, read-out: IP3 (in vitro) Emax
# [2] = test system: mouse colonic crypt cultures GPR40 (−/−); assay: Total GLP-1 release from primary colonic crypt cultures, Gpr40 KO mice; assay type: cell-based; conditions: 1 μM ligand, 2 h, relative to basal (vehicle)
# Method in brief: (§1)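 Colonic crypts from male C57BL/6 littermates were collagenase-digested and seeded on Matrigel. […] Next day, cells were exposed to ligands for 2 h at 37 °C, in triplicate, in standard solution with 0.1% fatty-acid-free BSA and 10 mM glucose. Synthetic ligands were in DMSO; ALA was BSA-complexed at 6:1 molar. Total GLP-1 was measured by electrochemiluminescent immunoassay, expressed as fold over vehicle basal.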
# PK experiments = conditions: mouse, in vivo, po, 30 mg/kg
# plasma GIP = assay: Plasma GIP after oral gavage in fasted mice; assay type: in vivo, mouse; conditions: 30 mg/kg oral, 30 min, overnight fasted mice
# human GPR40 [3] = target: T1, human GPR40; assay: cAMP accumulation assay in transiently transfected COS-7 cells; assay type: cell-based; conditions: for Stimulation of cAMP accumulation (in words): COS-7 transfected with GPR40
# human GPR40 [4] = target: T1, human GPR40; assay type: binding
# human GPR40 [5] = target: T1, human GPR40; assay type: binding; remark: listed apart in the source
# [6] = test system: mouse colonic crypt cultures (WT); assay: Total GLP-1 release from primary colonic crypt cultures, WT mice; assay type: cell-based; conditions: 1 μM ligand, 2 h, relative to basal (vehicle)
# Method in brief: as §1
# plasma GLP-1 = assay: Plasma total GLP-1 after oral gavage in fasted mice; assay type: in vivo, mouse; conditions: 30 mg/kg oral, 30 min, overnight fasted mice; vehicle about 5 pmol/L
# [7] = phase-II studies, cited from earlier work
# T1 sequence (O14842 whole entry): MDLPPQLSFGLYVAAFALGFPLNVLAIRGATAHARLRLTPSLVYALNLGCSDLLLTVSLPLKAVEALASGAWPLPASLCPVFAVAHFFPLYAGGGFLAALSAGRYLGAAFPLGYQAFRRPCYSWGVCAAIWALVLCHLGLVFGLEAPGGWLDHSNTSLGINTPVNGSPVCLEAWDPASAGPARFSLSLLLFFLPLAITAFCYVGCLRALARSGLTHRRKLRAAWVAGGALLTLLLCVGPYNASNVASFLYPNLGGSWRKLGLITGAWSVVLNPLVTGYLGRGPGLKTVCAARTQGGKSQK
EC50 (human GPR40 [1]),Emax (human GPR40 [1]),Cmax (PK experiments),"cAMP potency, fold lower than the potency for IP-accumulation (human GPR40 [3]; cAMP EC50 versus IP EC50)",Binding (in vitro) [3H]L358: positive or negative competitive binding (human GPR40 [4]),IC50 (human GPR40 [4]),Binding (in vitro) [3H]AM-1638: positive or negative competitive binding (human GPR40 [5]),IC50 (human GPR40 [5]),EC50 (human GPR40 [3]),SMILES,"tGLP-1 (ex vivo) release, GPR40 (−/−) [2]","Plasma GIP, median of all experiments (plasma GIP; vehicle 53 pmol/L)",Stimulation of cAMP accumulation (in words) (human GPR40 [3]),"tGLP-1 (ex vivo) release, WT [6]","Plasma GLP-1, median of all experiments (plasma GLP-1)",Effect on HbA1c ([7]; without signs of hypoglycemia),Effect on plasma GLP-1 [7],Significance of plasma GIP increase (in words) (plasma GIP)
0.0251 µM,170 ± 14%,11 µM,7 fold,(neg),0.026 µM,(pos),0.029 µM,–,COc1ccc(F)c(-c2ccc(COc3cccc([C@@H](CC(=O)O)C4CC4)c3)cc2C2=CCCC2(C)C)c1 [AM-1638],1.1 ± 0.07 fold change,383 pmol/L,stimulated cAMP accumulation robustly,3.0 ± 0.54 fold change,29 pmol/L,–,–,–
–,–,–,–,–,–,–,–,–,CC(C)c1noc(C2CCN(c3ncnc(Nc4ccc(S(C)(=O)=O)cc4F)c3[N+](=O)[O-])CC2)n1 [AR231453],–,–,–,4.7 ± 0.3 fold change,–,–,–,–
12 µM,56 ± 6%,–,–,–,–,–,–,> 1000 µM,"CC/C=C\C/C=C\C/C=C\C/C=C\C/C=C\C/C=C\CCC(=O)O [DHA, docosahexaenoic acid]",–,–,not able to stimulate cAMP accumulation meaningfully,–,–,–,–,–
–,98 ± 4%,2 µM,–,(pos),–,(neg),–,–,"Cc1cc(OCCCS(C)(=O)=O)cc(C)c1-c1cccc(COc2ccc3c(c2)OC[C@H]3CC(=O)O)c1 [TAK-875, fasiglifam]",1.1 ± 0.12 fold change,–,no or very limited stimulation of cAMP production,1.5 ± 0.08 fold change,10.8 pmol/L,decreased HbA1c as efficiently as sulfonylurea,no effect,only increased plasma GIP significantly in one of the three experiments
